Assay results reported in paper PMC9476936 (ACS Pharmacology & Translational Science, 2021).
Like-named read-outs stand apart in the source and are kept apart here. Values belong to the compound of their own block, whether it stands above or below them.

What was measured:
ABCB1 = settings: cited from earlier work
human ABCG2 [1] = target: T1, human ABCG2 (Homo sapiens, UniProt Q9UNQ0); type: biochemical
T1 sequence (Q9UNQ0 1-655): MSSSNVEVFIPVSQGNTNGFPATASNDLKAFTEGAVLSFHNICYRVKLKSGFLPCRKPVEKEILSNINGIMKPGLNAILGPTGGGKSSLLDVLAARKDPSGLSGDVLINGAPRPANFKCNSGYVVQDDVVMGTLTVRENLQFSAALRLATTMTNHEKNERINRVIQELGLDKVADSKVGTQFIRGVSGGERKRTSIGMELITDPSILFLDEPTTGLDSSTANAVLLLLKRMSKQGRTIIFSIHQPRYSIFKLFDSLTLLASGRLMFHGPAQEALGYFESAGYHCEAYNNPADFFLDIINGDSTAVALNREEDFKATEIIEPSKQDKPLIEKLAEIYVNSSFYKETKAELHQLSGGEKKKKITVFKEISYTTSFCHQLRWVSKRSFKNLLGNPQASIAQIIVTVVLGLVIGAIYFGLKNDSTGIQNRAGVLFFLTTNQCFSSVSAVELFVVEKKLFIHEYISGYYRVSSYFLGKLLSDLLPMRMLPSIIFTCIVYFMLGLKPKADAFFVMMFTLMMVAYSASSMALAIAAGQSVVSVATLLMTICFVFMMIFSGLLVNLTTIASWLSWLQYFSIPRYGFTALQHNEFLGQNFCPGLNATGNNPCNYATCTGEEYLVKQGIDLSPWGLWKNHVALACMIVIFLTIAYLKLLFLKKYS
Method in brief: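 Human ABCG2 (N-terminal His10) vesicles from baculovirus-infected High Five cells; 35 μg protein/50 μL in MES-Tris pH 6.8 buffer with 2 mM DTT. Photosensitizer (0–20 μM) added at 37 °C for 3 min, then 690 nm light (0–5 J/cm2, 50 mW/cm2). Fixed 0.5 J/cm2 for the dose series; fixed 2 μM for the fluence series. Denatured at 37 °C for 20 min, 7% Tris-acetate gel, 10 μg/lane, colloidal blue stain, densitometry.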

human ABCB1 [2] = target: T2, human ABCB1 (Homo sapiens, UniProt P08183); type: biochemical
human ABCB1 [3] = target: T2, human ABCB1; type: biochemical; remark: listed apart in the source
human ABCB1 [4] = target: T2, human ABCB1; type: biochemical; remark: listed apart in the source
human ABCB1 [5] = target: T2, human ABCB1; type: biochemical; settings: 2 μM BPD, 690 nm
human ABCG2 [6] = target: T1, human ABCG2; experiment: Vanadate; type: biochemical; settings: read-out: IC50 for ATPase activity of ABCG2; light activation (+hv) 690 nm, 0.05 J/cm2, 50 mW/cm2; membrane vesicles
[7] = 2 μM BPD, light fluence increased from 0 to 5 J/cm2
[8] = BPD 20 μM + light 690 nm, 5 J/cm2, 50 mW/cm2

T2 sequence (P08183 whole entry): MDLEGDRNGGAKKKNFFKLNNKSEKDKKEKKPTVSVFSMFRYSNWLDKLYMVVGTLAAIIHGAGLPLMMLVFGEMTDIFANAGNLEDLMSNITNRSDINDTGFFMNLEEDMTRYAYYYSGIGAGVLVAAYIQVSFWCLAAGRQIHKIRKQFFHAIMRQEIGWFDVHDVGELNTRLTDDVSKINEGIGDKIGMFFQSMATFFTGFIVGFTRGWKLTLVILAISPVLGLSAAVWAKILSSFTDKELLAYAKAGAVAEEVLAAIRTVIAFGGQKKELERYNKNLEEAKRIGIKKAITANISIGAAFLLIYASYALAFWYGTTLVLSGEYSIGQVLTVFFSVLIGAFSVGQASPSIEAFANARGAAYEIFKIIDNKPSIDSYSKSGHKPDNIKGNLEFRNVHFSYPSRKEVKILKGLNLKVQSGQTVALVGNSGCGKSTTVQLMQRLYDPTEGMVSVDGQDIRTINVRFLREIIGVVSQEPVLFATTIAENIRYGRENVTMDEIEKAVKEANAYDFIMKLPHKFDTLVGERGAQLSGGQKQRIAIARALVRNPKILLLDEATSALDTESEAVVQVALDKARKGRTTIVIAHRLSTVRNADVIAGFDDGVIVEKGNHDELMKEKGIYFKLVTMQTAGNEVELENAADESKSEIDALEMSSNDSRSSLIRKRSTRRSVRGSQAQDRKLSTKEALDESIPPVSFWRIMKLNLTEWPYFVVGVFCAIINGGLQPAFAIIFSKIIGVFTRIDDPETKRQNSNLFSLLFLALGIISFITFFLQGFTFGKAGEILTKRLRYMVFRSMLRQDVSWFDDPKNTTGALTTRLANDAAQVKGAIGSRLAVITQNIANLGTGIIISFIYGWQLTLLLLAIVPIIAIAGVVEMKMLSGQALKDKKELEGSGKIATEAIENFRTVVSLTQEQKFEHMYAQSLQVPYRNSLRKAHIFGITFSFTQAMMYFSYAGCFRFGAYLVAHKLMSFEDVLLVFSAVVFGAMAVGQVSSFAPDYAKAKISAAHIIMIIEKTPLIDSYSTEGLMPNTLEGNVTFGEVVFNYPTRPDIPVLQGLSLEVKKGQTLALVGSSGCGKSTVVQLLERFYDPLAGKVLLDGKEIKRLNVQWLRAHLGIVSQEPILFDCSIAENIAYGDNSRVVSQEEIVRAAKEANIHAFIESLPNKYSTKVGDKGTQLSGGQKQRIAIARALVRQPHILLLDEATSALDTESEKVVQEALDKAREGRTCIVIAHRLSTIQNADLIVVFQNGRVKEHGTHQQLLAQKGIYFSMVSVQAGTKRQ

Compound: COc1cc2c(cc1OC)CN(CCc1ccc(NC(=O)c3cccc4c(=O)c5cccc(OC)c5[nH]c34)cc1)CC2 [elacridar]
concentrations inhibiting both drug transport and ATPase activity of ABCB1 (ABCB1): sub-micromolar concentrations

Compound: COc1cc2c(cc1OC)CN(CCc1ccc(NC(=O)c3cc(OC)c(OC)cc3NC(=O)c3cnc4ccccc4c3)cc1)CC2 [tariquidar]
concentrations inhibiting both drug transport and ATPase activity of ABCB1 (ABCB1): sub-micromolar concentrations

Compound: O[C@@H](COc1cccc2ncccc12)CN1CCN([C@@H]2c3ccccc3[C@@H]3[C@H](c4ccccc42)C3(F)F)CC1 [zosuquidar]
concentrations inhibiting both drug transport and ATPase activity of ABCB1 (ABCB1): sub-micromolar concentrations

reduction of monomeric ABCG2 band intensity (human ABCG2 [1]; [7]): 5.4 fold | BPD concentration at which ABCG2 aggregation bands became evident (human ABCG2 [1]; 0.5 J/cm2, 690 nm): higher than 0.5 μM | band corresponding to monomeric ABCG2 (human ABCG2 [1]; [8]): disappeared | intensity of protein band of monomeric (non-aggregated) ABCG2 (human ABCG2 [1]; BPD alone 20 μM, no light): did not alter | further reduction of ATPase activity of ABCB1 by light activation (human ABCB1 [2]; +hv 690 nm, 0.05 J/cm2, 50 mW/cm2 versus −hv, stated jointly for ABCB1 and ABCG2): up to 12 fold | IC50 (human ABCB1 [2]; read-out: IC50 for ATPase activity of ABCB1, light activation (+hv) 690 nm, 0.05 J/cm2, 50 mW/cm2, membrane vesicles): 700 ± 100 nM | reduction of monomeric ABCB1 band intensity (human ABCB1 [3]; [7]): 9.1 fold | BPD concentration at which ABCB1 aggregation bands became evident (human ABCB1 [3]; 0.5 J/cm2, 690 nm): higher than 0.5 μM | band corresponding to monomeric ABCB1 (human ABCB1 [3]; [8]): disappeared | intensity of protein band of monomeric (non-aggregated) ABCB1 (human ABCB1 [3]; BPD alone 20 μM, no light): did not alter | reduction of ATPase activity of ABCB1 in nanodiscs (human ABCB1 [4]; absence of light activation): 51.7 ± 5.3% | reduction of ATPase activity of ABCB1 in nanodiscs (human ABCB1 [4]; light activation 690 nm, 0.05 J/cm2, 50 mW/cm2): 97.3 ± 1.3% | disappearance of protein band corresponding to monomeric ABCB1 in nanodiscs (human ABCB1 [5]; 50 mW/cm2, 0.5 J/cm2): 49.0 ± 2.6% | disappearance of protein band corresponding to monomeric ABCB1 in nanodiscs (human ABCB1 [5]; 50 mW/cm2, 5 J/cm2): 88.0 ± 3.5% | IC50 (human ABCG2 [6]): 800 ± 100 nM
Compound: benzoporphyrin derivative [BPD]
